{
  "source": "paper PMC10131263",
  "about": "(Chemical & Biomedical Imaging, 2023)",
  "key": {"[1]": {"system": "HUVECs", "assay": "Fluorescence microscopy of beacon uptake and activation, HUVECs", "type": "cell-based, human", "conditions": "2.5 μM, 24 h incubation, fluorescence microscopy Cy5 channel", "outline": "(§1)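 Cells (patient-derived SFs or donated HUVECs) seeded at 5 × 10^3 per well in 8-chamber slides. After 24 h the medium was changed and test compound added to 2.5 µM final for a further 24 h. Cells washed, fixed in 4% paraformaldehyde for 20 min and mounted with DAPI. Imaged on an inverted microscope: Cy5 620/60 ex, 665 long-pass em; exposure 200 ms for SFs, 1500 ms for HUVECs.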"}, "[2]": {"system": "MMP-13 expressing SFs", "assay": "Fluorescence microscopy of beacon uptake and activation, SFs", "type": "cell-based, human", "conditions": "2.5 μM, 24 h incubation, fluorescence microscopy Cy5 channel", "outline": "as §1"}},
  "data": [
    {"substance": "Pyro-glgfrvgk-BHQ3 [DPPMMP13B]", "values": [
      {"measurement": "Intracellular pyro fluorescence in HUVECs (negligible MMP-13 expression)", "setting": "[1]", "value": "negligible fluorescence"},
      {"measurement": "Intracellular pyro fluorescence in MMP-13 + SFs", "setting": "[2]", "value": "negligible fluorescence"}
    ]}
  ]
}
